Test results published in PubChem BioAssay.
Calls of active or inactive are those of the source.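 Rule for the calls, unless noted: active = fluorescence slope after compound addition differing from the mean of all tested samples at 99.7% confidence, mostly higher but some lower; inactive = the rest.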

Assays:
[1] = inhibitors of TNFa-induced NFkB p65 translocation, primary screen, imaging, HUVEC, MLSMR starter and 10KST1 sets (AID 438;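 active = inhibition above 20% together with a positive visual image hit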;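 note: compound added about 3h40 before a 20 min TNFalpha stimulation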;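 for inhibition: signal is the nuclear over cytoplasmic p65 intensity ratio per well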); settings: HUVEC TNFa-induced p65 nuclear translocation; cell count: measured here: nuclei count (cytotoxicity indicator), at 2.08 µM; inhibition: at 2 µM, stronger effect = higher value, 0% TNFa-plus-vehicle, 100% no-TNFa wells
[2] = reduction of polyQ htt aggregates in cells – imaging, exon1htt(103Q)mCFP cells, high-content imaging, primary screen (AID 483;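 active = visual image review flags a hit and inhibition of aggregation exceeds 20%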;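 note: compound exposure lasted 3 days before fixation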;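 for nuclei count: percent of the per-plate median nuclei count of sample wells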); settings: exon1htt(103Q)mCFP cell line, aggregate imaging, at 2 µM; inhibition of aggregation: stronger effect = higher value; nuclei count: measured here: cell count, toxicity
[3] = endothelial E-selectin expression blockers – imaging, HUVEC, immunofluorescence, MLSMR starter and 10KST1 sets, primary screen (AID 487;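 active = visually confirmed hit in the image check and inhibition above 20%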;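 for inhibition: signal is fraction of cell area covered by stained E-selectin grains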;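 for nuclei count: 100% = median nuclei count of all wells on the same plate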); settings: HUVEC TNFalpha-induced E-selectin immunofluorescence imaging, at 2 µM; inhibition: stronger effect = higher value; nuclei count: measured here: cell number, toxicity
[4] = biological target: Voltage-gated potassium channel subunit beta-2 (Rattus norvegicus) (UniProt P62483); experiment: inhibitors of rat Kvbeta2 reductase activity – biochemical, NADPH fluorescence, primary screen (AID 622;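 active = fluorescence slope higher than the sample average by over 3 SD, cut at about -0.22 in these data, passing the limit was not always enough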;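 note: slope of raw intensity against log time taken from 70 to 1610 s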); settings: recombinant KvBeta, 4-cyanobenzaldehyde reduction, at 10 µM, stronger effect = higher value
Sequence of Voltage-gated potassium channel subunit beta-2 (Rattus norvegicus) (P62483 whole entry, looked up): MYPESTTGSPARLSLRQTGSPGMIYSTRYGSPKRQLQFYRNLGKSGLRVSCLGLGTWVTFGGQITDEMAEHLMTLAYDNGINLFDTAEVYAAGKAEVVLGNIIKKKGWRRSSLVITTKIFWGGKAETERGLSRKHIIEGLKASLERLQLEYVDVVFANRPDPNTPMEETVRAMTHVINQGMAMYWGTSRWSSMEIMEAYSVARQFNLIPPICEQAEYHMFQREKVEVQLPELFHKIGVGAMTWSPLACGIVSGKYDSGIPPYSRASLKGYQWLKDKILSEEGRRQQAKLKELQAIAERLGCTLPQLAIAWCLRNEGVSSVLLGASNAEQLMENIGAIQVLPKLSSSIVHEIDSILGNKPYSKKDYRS

[5] = biological target: Voltage-gated potassium channel subunit beta-2 (Rattus norvegicus) (UniProt P62483); experiment: enhancers of rat Kvbeta2 NADPH turnover – biochemical, NADPH fluorescence, primary screen (AID 623;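 active = NADPH fluorescence slope more negative than the mean of all samples by about 3 SD, 99.7% confidence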;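 note: fluorescence intensity change per second fitted from 20 to 320 s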); settings: Recombinant KvBeta, NADPH fluorescence decrease slope, 10 min; at 10 µM; stronger effect = lower value
[6] = biological target: Muscarinic acetylcholine receptor M4 (Homo sapiens) (UniProt P08173); experiment: M4-linked GIRK flux change, two-sided – cell-based, HEK293 M4/GIRK, thallium flux, BTC-AM, M4 allosteric agonist project, primary screen (AID 625); settings: at 10 µM, actives lie on both sides;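 note: thallium influx through GIRK channels coupled to M4 in HEK293 cells with BTC-AM dye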
Sequence of Muscarinic acetylcholine receptor M4 (Homo sapiens) (P08173 whole entry, looked up): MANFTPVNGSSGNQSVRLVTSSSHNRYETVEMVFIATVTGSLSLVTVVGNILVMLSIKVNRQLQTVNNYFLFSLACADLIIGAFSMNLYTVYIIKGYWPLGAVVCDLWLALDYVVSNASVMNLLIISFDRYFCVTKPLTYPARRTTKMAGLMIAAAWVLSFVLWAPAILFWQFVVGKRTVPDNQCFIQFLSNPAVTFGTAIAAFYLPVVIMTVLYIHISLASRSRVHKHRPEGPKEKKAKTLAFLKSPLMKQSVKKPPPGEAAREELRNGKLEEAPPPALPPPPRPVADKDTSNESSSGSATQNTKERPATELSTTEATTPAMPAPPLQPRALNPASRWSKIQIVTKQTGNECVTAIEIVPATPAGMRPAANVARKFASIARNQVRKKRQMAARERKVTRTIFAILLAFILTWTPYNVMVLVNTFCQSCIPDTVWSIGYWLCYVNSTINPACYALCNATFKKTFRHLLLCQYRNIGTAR
Procedure, shortened: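 assay system = HEK293 cells with M4 receptor and GIRK channels | medium = pH 7.3 thallium assay buffer | doses = 10 µM final, single point | timing = cells overnight at 37 °C, BTC-AM loading 1 h, reads 2 min total | signal = BTC-AM fluorescence, 1 Hz kinetic reads | read-out = post-addition slope, 15–24 s, of baseline-normalized fluorescence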

[7] = blockers of RIG-like receptor reporter activation – cell-based, Sendai virus stimulus, luciferase, 10K MLSCN set, TLR/RLR signaling modifier project, primary screen (AID 602276;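 active = inhibition at or above 50% at 10 µM; inactive = inhibition below 50%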;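 note: firefly luciferase from ISG56 promoter only with Renilla not read in this screen; 0% = Sendai virus plus DMSO and 100% = medium plus DMSO without virus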); settings: HEK293 RL24 IRF3 luciferase reporter, at 10 µM, stronger effect = higher value
[8] = TLR3 IRF3 reporter activation blockers – cell-based, poly I:C stimulus, luciferase, 10K MLSCN set, primary screen (AID 602277;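 active = inhibition of the reporter signal at or above 50%; inactive = inhibition below 50%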); settings: HEK293-TLR3 RL24 IRF3 luciferase reporter, at 10 µM, stronger effect = higher value

SMILES	cell count [1]	inhibition [1]	inhibition of aggregation [2]	nuclei count [2]	inhibition [3]	nuclei count [3]	fluorescence slope [4]	NADPH fluorescence slope [5]	fluorescence slope [6]	inhibition [7]	inhibition [8]
COc1ccc(C(CNC(=O)CN2C(=O)NC3(CC(C)CC(C)(C)C3)C2=O)N2CCOCC2)cc1 (stereo unspecified)	427	8.4% (inactive)	13.7% (inactive)	97.7%	-57% (inactive)	115%	-0.413 (inactive)	3.8e-05 (inactive)	0.00559 (inactive)	-2.17% (inactive)	-5.07% (inactive)
CCOC(=O)CSc1nnc(CNC(=O)c2cccs2)n1-c1cc(OC)ccc1OC	521	-3.3% (inactive)	-5.1% (inactive)	103%	-7.4% (inactive)	95.1%	-0.545 (inactive)	-2.7e-05 (inactive)	0.00509 (inactive)	0.513% (inactive)	17.5% (inactive)
Cc1occc1C(=O)Nc1cccnc1	537	-21.3% (inactive)	-33.6% (inactive)	108%	-9.9% (inactive)	84.1%	-0.538 (inactive)	-4.1e-05 (inactive)	0.00413 (inactive)	18.2% (inactive)	7.63% (inactive)
CN1CC[n+]2cnc3ccccc3c21	600	1.2% (inactive)	-17.8% (inactive)	103%	-9.4% (inactive)	122%	-0.585 (inactive)	-8.5e-05 (inactive)	0.00403 (inactive)	16.8% (inactive)	19.3% (inactive)
CC(=O)Nc1ccc(NC2=CC(=O)CC(C)(C)C2)cc1	424	1% (inactive)	14% (inactive)	107%	-60% (inactive)	119%	-0.541 (inactive)	-5.8e-05 (inactive)	0.00709 (inactive)	18.6% (inactive)	17.5% (inactive)
Cc1ccc(SCCNS(=O)(=O)c2ccc(F)cc2)cc1	348	4% (inactive)	-4.1% (inactive)	106%	-53.9% (inactive)	122%	-0.55 (inactive)	-3.1e-05 (inactive)	0.0043 (inactive)	8.34% (inactive)	12.7% (inactive)
CCOC(=O)C1=C(C)NC(SC(C)=O)=NC1c1ccc(OC(C)=O)c(OC)c1 (stereo unspecified)	550	0% (inactive)	50% (active)	64.7%	-10.1% (inactive)	101%	-0.507 (inactive)	-0.000113 (inactive)	0.0052 (inactive)	1.93% (inactive)	1.43% (inactive)
O=C(CCCn1c(=O)c2sccc2n(Cc2ccc(F)cc2)c1=O)NCc1ccco1	417	-9.3% (inactive)	3% (inactive)	92.5%	-40.1% (inactive)	106%	-0.583 (inactive)	-2.1e-06 (inactive)	0.00594 (inactive)	7.63% (inactive)	15.5% (inactive)
COC(=O)Cc1c(C)nc2nc(-c3ccco3)[nH]n2c1=O	409	1.2% (inactive)	5.5% (inactive)	93.6%	-28.5% (inactive)	105%	-0.467 (inactive)	-4e-05 (inactive)	0.00635 (inactive)	9.5% (inactive)	19.1% (inactive)
CCOC(=O)c1cc(-c2ccc(Cl)s2)nc2c1c(C)nn2C	473	-11% (inactive)	-13.7% (inactive)	95%	-142% (inactive)	106%	-0.494 (inactive)	-1.5e-05 (inactive)	0.00338 (inactive)	8.23% (inactive)	-18.9% (inactive)
COC(=O)c1[nH]c(C)c(/C(O)=C2\C(=O)C(=O)N(CCCN3CCOCC3)C2c2ccccn2)c1C (stereo unspecified)	814	0.6% (inactive)	14.2% (inactive)	110%	-1.3% (inactive)	113%	-0.473 (inactive)	-2.7e-06 (inactive)	0.00368 (inactive)	12.3% (inactive)	9.49% (inactive)
C=C(C)CSc1nnc(-c2cccc(S(=O)(=O)N(C)C)c2)n1-c1cc(OC)ccc1OC	712	-12.2% (inactive)	31.2% (active)	123%	-12.6% (inactive)	107%	-0.576 (inactive)	4e-05 (inactive)	0.00586 (inactive)	18.8% (inactive)	34.6% (inactive)
CCn1cc(C(=O)NCCN(C)CCc2ccccc2)c(=O)c2cc(S(=O)(=O)N(C)C)ccc21	543	-20.4% (inactive)	-8.6% (inactive)	118%	-10.5% (inactive)	110%	-0.494 (inactive)	0.0002 (inactive)	0.00668 (inactive)	14% (inactive)	18.4% (inactive)
COc1cc(C(=O)N2c3ccccc3CC2C)cc(OC)c1OC (stereo unspecified)	348	4.3% (inactive)	-6.3% (inactive)	89%	-13.9% (inactive)	113%	-0.296 (inactive)	-2.6e-05 (inactive)	0.0071 (inactive)	17.5% (inactive)	33.5% (inactive)
Cc1cncn1CCc1nc2c3ccccc3nc(=S)n2[nH]1	537	0% (inactive)	4.4% (inactive)	67.3%	-141% (inactive)	110%	-0.432 (inactive)	1.4e-06 (inactive)	0.00558 (inactive)	17% (inactive)	28.8% (inactive)
CCOC(=O)c1c(C)oc2ccc(O)c(CN(C)C)c12	663	1.9% (inactive)	16.5% (inactive)	105%	-211% (inactive)	108%	-0.551 (inactive)	-6.7e-06 (inactive)	0.00733 (inactive)	8.53% (inactive)	20% (inactive)
Cc1noc(C)c1COc1cccc(C(=O)Oc2ccc3c(c2)OCO3)c1	329	-9.6% (inactive)	4.3% (inactive)	80.2%	1.2% (inactive)	100%	-0.567 (inactive)	-2.5e-05 (inactive)	0.00685 (inactive)	8.11% (inactive)	15.8% (inactive)
Cc1cc(C)cc(NS(=O)(=O)c2ccc3[nH]cc(C(=O)NCc4ccco4)c(=O)c3c2)c1	416	1.5% (inactive)	3.8% (inactive)	99.9%	-19.7% (inactive)	97.7%	-0.57 (inactive)	-4.7e-05 (inactive)	0.00555 (inactive)	39.5% (inactive)	49.1% (inactive)
CCOc1ccc(N(C)S(=O)(=O)c2ccc3[nH]cc(C(=O)NCC4CCCO4)c(=O)c3c2)cc1 (stereo unspecified)	313	3.3% (inactive)	-9.8% (inactive)	67.5%	4% (inactive)	96.5%	-0.567 (inactive)	-4.5e-05 (inactive)	0.00944 (inactive)	1.36% (inactive)	23% (inactive)
COc1cccc(Oc2ccc(N)cn2)c1	392	-4.4% (inactive)	-4.1% (inactive)	100%	-126% (inactive)	114%	-0.537 (inactive)	-0.000148 (inactive)	0.0033 (inactive)	-7.7% (inactive)	1.94% (inactive)
CCOC(=O)CNS(=O)(=O)c1c(C)noc1C	562	-2.5% (inactive)	-0.2% (inactive)	108%	-40.9% (inactive)	105%	-0.441 (inactive)	-0.000338 (inactive)	0.00456 (inactive)	1.51% (inactive)	2.6% (inactive)
COCCCNC(=O)c1ccc2c(c1)OCO2	391	1.4% (inactive)	0.6% (inactive)	107%	-36.4% (inactive)	108%	-0.567 (inactive)	-9.1e-05 (inactive)	0.00354 (inactive)	-10.8% (inactive)	-37.6% (inactive)
O=C(CN1C(=O)COc2ccccc21)NCCCN1CCc2ccccc2C1	698	-5.4% (inactive)	-7.3% (inactive)	106%	-13.4% (inactive)	106%	-0.625 (inactive)	1.2e-05 (inactive)	0.00746 (inactive)	11.3% (inactive)	33.1% (inactive)
Cc1coc(NC(=O)CSc2nc(-c3ccncc3)cc(C(F)(F)F)c2C#N)n1	740	-7.9% (inactive)	16.1% (inactive)	86.8%	-29.3% (inactive)	115%	-0.471 (inactive)	-2.9e-05 (inactive)	0.00557 (inactive)	5.59% (inactive)	8.54% (inactive)
CCOc1ccc(C(c2nnnn2Cc2ccccc2)N2CCN(C(=O)c3ccco3)CC2)cc1 (stereo unspecified)	621	-0.2% (inactive)	-6.3% (inactive)	101%	20% (inactive)	104%	-0.492 (inactive)	-2.2e-06 (inactive)	0.00546 (inactive)	-3.47% (inactive)	9.07% (inactive)
Cc1ccccc1N(CC(=O)NCC1CCCO1)C(=O)C1(C)CC(=O)N=C2C=CC=CN21 (stereo unspecified)	651	-9.4% (inactive)	-3.5% (inactive)	100%	-111% (inactive)	133%	-0.492 (inactive)	-9.2e-06 (inactive)	0.00558 (inactive)	3.63% (inactive)	1.93% (inactive)
